From PMC6022754 (Bioorganic & medicinal chemistry letters, 2017)

Legend:
[1] = tested on: human colon tumor xenograft; conditions: human colon tumor xenograft model; cited from earlier work
[2] = computed physicochemical properties; conditions: LipE = pCC50 (HT29) – logD (at pH 7.4)
How it was run: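 Lipophilic efficiency: CC50 taken from whole-cell HT29 growth-inhibition screening, not an enzymatic target-based assay. The value is converted to pCC50, and logD at pH 7.4 is subtracted from it.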

[3] = tested on: PC3 prostate cancer cell line; experiment: quantitative high-throughput screening, PC3 cell growth inhibition; assay type: cell-based; conditions: PC3 cells, vs SSA (1)
[4] = tested on: HT29 colorectal carcinoma cell line; experiment: quantitative high-throughput screening, HT29 cell growth inhibition; assay type: cell-based; conditions: HT29 cells, vs SSA (1)
[5] = tested on: MDA-MB-231 breast cancer cell line; experiment: quantitative high-throughput screening, MDA-MB-231 cell growth inhibition; assay type: cell-based; conditions: MDA-MB-231 cells, vs SSA (1)
[6] = BJ cell cytotoxicity counter screen; assay type: cell-based; conditions: human, BJ cells (normal human foreskin fibroblast cell line)

CSc1ccc(/C=C2/C(C)=C(CC(=O)NCCN(C)C)c3cc(F)ccc32)cc1 [Compound 1, sulindac sulfide amide]
in vivo antitumor activity [1]: comparable to sulindac
LipE [2]: 1.78

CSc1ccc(/C=C2/C(C)=C(CC(=O)NCCCN(C)C)c3cc(F)ccc32)cc1 [Compound 2]
reduction of activity compared to lead compound 1, PC3 [3]: 2 fold
reduction of activity compared to lead compound 1, HT29 [4]: 4 fold
reduction of activity compared to lead compound 1, MDA-MB-231 [5]: 2 fold

CCN(CC)CCCNC(=O)CC1=C(C)/C(=C/c2ccc(SC)cc2)c2ccc(F)cc21 [Compound 4]
EC50 [6]: > 7.57 µM

CSc1ccc(/C=C2/C(C)=C(CC(=O)N(C)CCN(C)C)c3cc(F)ccc32)cc1 [Compound 5]
EC50 [6]: > 7.57 µM

CC1=C(CC(=O)NCCCN(C)C)c2cc(F)ccc2/C1=C\c1nc2ccccc2s1 [Compound 33]
EC50 [6]: > 7.57 µM

CC1=C(CC(=O)N(C)CCN(C)C)c2cc(F)ccc2/C1=C\c1nc2ccccc2s1 [Compound 35]
EC50 [6]: > 7.57 µM

CSc1ccc(/C=C2/C(C)=C(CC(=O)NCCC3CCCN3C)c3cc(F)ccc32)cc1 (centres unmarked) [Compound 41]
LipE [2]: > 3

CSc1ccc(/C=C2/C(C)=C(CC(=O)N3CCC[C@H]3CN3CCCC3)c3cc(F)ccc32)cc1 [Compound 43]
EC50 [6]: > 7.57 µM

CSc1ccc(/C=C2/C(C)=C(CC(=O)N3CCN(CCCN(C)C)CC3)c3cc(F)ccc32)cc1 [Compound 44]
EC50 [6]: > 7.57 µM

CSc1ccc(/C=C2/C(C)=C(CC(=O)N3CCN(CCN(C)C)CC3)c3cc(F)ccc32)cc1 [Compound 45]
EC50 [6]: > 7.57 µM

CSc1ccc(/C=C2/C(C)=C(CC(=O)N3CCN(c4ccncc4)CC3)c3cc(F)ccc32)cc1 [Compound 46]
EC50 [6]: > 7.57 µM

CSc1ccc(/C=C2/C(C)=C(CC(=O)N3CCCN(C)CC3)c3cc(F)ccc32)cc1 [Compound 50]
EC50 [6]: > 7.57 µM

COc1cc(/C=C2/C(C)=C(CC(=O)N3CCN(c4ccncc4)CC3)c3cc(F)ccc32)cc(OC)c1OC [Compound 59]
EC50 [6]: > 7.57 µM

CC1=C(CC(=O)NCCN2CCCC2)c2cc(F)ccc2/C1=C\c1nc2ccccc2s1 [Compound 61]
EC50 [6]: > 7.57 µM
LipE [2]: > 3

CC1=C(CC(=O)N2CCN(CCCN(C)C)CC2)c2cc(F)ccc2/C1=C\c1nc2ccccc2s1 [Compound 62]
EC50 [6]: > 7.57 µM
LipE [2]: > 3

CC1=C(CC(=O)N2CCN(c3ccncc3)CC2)c2cc(F)ccc2/C1=C\c1nc2ccccc2s1 [Compound 63]
EC50 [6]: > 7.57 µM

CSc1ccc(/C=C2/C(C)=C(CC(=O)NCc3ccccc3)c3cc(F)ccc32)cc1 [Compound 72]
reduction of activity compared to lead compound 1, PC3 [3]: 4 fold
reduction of activity compared to lead compound 1, HT29 [4]: 4 fold
reduction of activity compared to lead compound 1, MDA-MB-231 [5]: 1.5 fold

CC1=C(CC(=O)NCc2ccccc2)c2cc(F)ccc2/C1=C\c1ccc([S+](C)[O-])cc1 (centres unmarked) [Compound 79]
EC50 [6]: > 7.57 µM

COc1cc(/C=C2/C(C)=C(CC(=O)N(C)CCN(C)C(=O)[C@@H](N)C(C)C)c3cc(F)ccc32)cc(OC)c1OC [Compound 89]
EC50 [6]: > 7.57 µM
